# From PubChem BioAssay
# Only some compounds are listed: those with a hit (about 4.6% of all), similar ones and a draw of the others.
# TAAR1 antag: human TAAR1 antagonists, primary screen, Fluo-8 calcium fluorescence, CHO RD-HGA16 cells; Trace amine-associated receptor 1 (Homo sapiens), Q96RJ0; antagonist; inhibition, % at 3 µM; hit rate 1.5% among 360,000;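 active = inhibition above a per-plate cutoff, the mean inhibition of test compounds on that plate plus 3 SD, cut at about 49% in these data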;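 also: 0% = DMSO plus EC80 beta-PEA response and 100% = DMSO alone without agonist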
#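 Material: RD-HGA16 CHO cells with stable hTAAR1 and Gα16; Dosing: single nominal final test compound concentration of 3 µM; Schedule: seeding 17-24 h prior, 75-min 37 °C, 30-min RT dye loading; Detection: kinetic Fluo-8 calcium fluorescence measurement; Measure: % inhibition from peak post-agonist over basal fluorescence ratio; Benchmarks: vehicle and agonist controls.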
# GPR7 antag: GPR7 receptor antagonists, primary screen, cell-based, fluorescence, single concentration. GPR7-expressing cells, fluorescence antagonist assay. Neuropeptides B/W receptor type 1 (Homo sapiens), P48145. hit rate 1.1% among 290,000. AID 1861, 2009. inhibition, % at 4.4 µM; in the data active = inhibition above about 16%, passing the limit was not always enough;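 also: cells stimulated with the agonist NPW; 0% = agonist with vehicle and 100% = vehicle without agonist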
# Target sequence (P48145 whole entry, looked up): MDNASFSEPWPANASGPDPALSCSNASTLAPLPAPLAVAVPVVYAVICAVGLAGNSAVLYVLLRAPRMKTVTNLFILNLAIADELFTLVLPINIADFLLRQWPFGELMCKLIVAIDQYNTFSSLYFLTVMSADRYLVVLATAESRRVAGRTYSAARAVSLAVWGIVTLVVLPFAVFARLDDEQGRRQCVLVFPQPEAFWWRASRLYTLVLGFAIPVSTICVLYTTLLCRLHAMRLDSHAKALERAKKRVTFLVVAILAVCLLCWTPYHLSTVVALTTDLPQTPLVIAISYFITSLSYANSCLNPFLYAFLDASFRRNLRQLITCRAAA
# CHO parental Ca: ATP-evoked calcium signal inhibitors, parental CHO, primary screen, counter-screen for OX1R antagonist project, cell-based, fluorescence, Fluo-8 calcium dye; hit rate 0.63% among 330,000; parental CHO-K1, ATP-induced calcium, Fluo-8 fluorescence; inhibition, % at 5.6 µM; AID 463079, 2010;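 active = inhibition above that plate's mean sample inhibition plus 3 SD, cut at about 26% in these data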;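 also: 0% = ATP-challenged DMSO wells and 100% = DMSO wells without ATP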
#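 Test system: untransfected parental CHO cell line. Compound: one dose, 5.6 µM nominal. Detection: intracellular calcium via Fluo-8 no-wash fluorescent dye. Measure: % inhibition. Benchmarks: ATP-challenged DMSO wells low, unchallenged DMSO wells high.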
# TAAR1 agonist: human TAAR1 agonists, primary screen, Fluo-8 calcium fluorescence, CHO RD-HGA16 cells; activation, % at 3 µM; hit rate 0.99% among 360,000; AID 624467, 2012; vehicle wells 0%, saturating PEA agonist 100%; Trace amine-associated receptor 1 (Homo sapiens), Q96RJ0;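 active = activation above the mean activation of all test compounds in the run plus 3 SD, cut at about 38% in these data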
#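 Signal – calcium-sensitive Fluo-8 signal, excitation 470-495, emission 515-575 nm · System – RD-HGA16 (CHO) cells co-expressing Gα16 and hTAAR1 · Incubation – 17-24 h seeding, 75 min 37 °C dye, 30 min RT · Compound dosing – 3 µM single concentration · Repeats – no replicates (n 1)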
# OX1R antag-1: antagonists of human orexin 1 receptor (OX1R); hit rate 1.8% among 330,000; AID 485270, 2010; inhibition, % at 6.6 µM; OX1R-expressing cells, FRET antagonist read-out; in the data active = inhibition mostly above about 38%, no sharp cut-off; inactive = mostly below about 40%;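 also: 0% = agonist challenge alone and 100% = reference antagonist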
# OX1R antag-2: OX1R (HCRTR1) antagonists, primary screen, fluorescence, CHO/OX1R cells, Fluo-8 calcium, orexin A; Orexin/Hypocretin receptor type 1 (Homo sapiens), O43613; Fluo-8 calcium fluorescence; inhibition, % at 5 µM; hit rate 0.43% among 330,000;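 active = inhibition above its plate's threshold, mean inhibition of all tested compounds on the plate plus 3 SD, cut at about 37% in these data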;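 also: 0% = orexin A challenge wells and 100% = SB-334867-A antagonist wells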
# * hit, by the source's call; nt = no result given; ! = repeats disagree.
SMILES,TAAR1 antag,GPR7 antag,CHO parental Ca,TAAR1 agonist,OX1R antag-1,OX1R antag-2
OC(c1ccccc1)(c1ccccc1)C1CCN(CCCOc2ccccn2)CC1,6.1,nt,nt,0.6,nt,nt
Cc1ccc(N(CC(O)Cn2c3ccccc3c3ccccc32)S(C)(=O)=O)c(C)c1 (stereo not given),23.4,-1.2,-8.1,10.6,4.7,-8.6
CCOC(=O)C1=NN(C(C)=O)C2(CC(=O)N(c3cccc(C)c3)C2=O)C1 (stereo not given),8.0,-4.9,-8.2,0.8,-1.9,-16.7
O=C(CSc1nnc(Cc2csc(Nc3cccc(Cl)c3)n2)o1)N1CCc2ccccc21,51.5*,-0.4,-3.1,1.1,61.4,7.5
O=C(O)C1C2C=CC(O2)C1C(=O)NCCC1=CCCCC1 (stereo not given),nt,-3.9,-4.5,nt,4.2,-11.3
C=CCOc1c(CCC)cc(CCC)cc1C(N)=O,-34.8,-22.9,93.8*,4.0,-1.6,2.8
c1csc(-c2cn3ccc4ccccc4c3n2)c1,20.1,-2.9,-13.0,0.0,74.5*,-4.3
CN(C)c1c([N+](=O)[O-])cc2[nH]c(=O)[nH]c2c1[N+](=O)[O-],3.6,-8.1,1.1,4.8,41.7*,8.8
Cc1cccc(Nc2nc(N)nc(N)c2N=O)c1,-56.0,nt,nt,45.5*,nt,nt
O=C(Oc1ccc(-c2cn3c(n2)SCC3)cc1)c1ccccc1,19.5,17.9*,15.3,9.6,13.1,31.4
O=C(N/N=C/c1cccs1)c1cc(-c2ccc(Cl)s2)[nH]n1,10.8,-10.5,-4.0,5.4,58.9*,9.2
COc1ccc(CN(CCc2ccccc2)Cc2ccccc2)cc1OC,12.1,-5.5,-50.1,18.4,60.1*,-40.0
CSc1ccc(S(=O)(=O)NCC(=O)OC2CCOC2=O)cc1[N+](=O)[O-] (stereo not given),-25.6,nt,2.8,1.1,65.5*,-12.8
CS(=O)(=O)c1cccc(OCCCN2CCC(C(O)(c3ccccc3)c3ccccc3)CC2)c1,10.7,nt,nt,14.6,nt,nt
O=C(O)c1ccc(C(=O)c2ccc3c(c2)C(=O)N(Cc2ccco2)C3=O)cc1,6.7,-0.3,4.3,-1.4,50.0*,-14.2
CCc1c(C#N)c(SCCC(=O)Nc2cccc(OC)c2)nc2c1C(=O)CC(C)(C)C2,58.3*,-7.8,15.9,17.3,21.6,16.9
CC(C)NC(=O)C1C(c2ccccc2)=Nc2ccccc2N1C(=O)c1ccc(C(F)(F)F)cc1 (stereo not given),-4.2,nt,nt,4.2,nt,nt
CC(=O)c1nnn(-c2cccc([N+](=O)[O-])c2)c1C,-2.2,0.4,-2.6,1.6,30.3,-15.6
O=C(Nc1cccc(C(F)(F)F)c1)NC1CCN(S(=O)(=O)c2ccc(F)cc2)CC1,17.7,9.5,33.6*,13.3,7.0,-4.6
CCc1nnc(NC(=O)CN2CCN(Cc3ccc(C)cc3)CC2)s1,-20.8,-16.1,-12.1,1.7,-0.5,-17.9
COc1cccc(CNCc2ccc(OC)cc2OC)c1,-25.2,-7.1,-17.3,4.4,6.4,-20.4
CC(C)[C@@H]1NC(=O)[C@@H]2CSCCS(=O)(=O)N2C1=O,-6.7,nt,nt,3.0,nt,nt
C=CCC[C@@H](Cc1ccc(F)cc1)C(=O)OC[C@H](C)NC(=O)[C@@H](CC=C)CC(=O)N(CCO)Cc1ccccc1,-2.2,nt,-35.9,1.2,7.8,-36.5
COc1cc(NS(=O)(=O)c2ccc(C)cc2C)cc(OC)c1OC,33.6,-2.3,50.6*,8.5,27.6,30.2
N#Cc1ccc2nc(-c3ccc(CN4CCC(n5cc(-c6ccccc6)[nH]c5=O)CC4)cc3)c(-c3ccccc3)nc2c1,46.1,nt,nt,8.2,nt,nt
Cc1ccc(S(=O)(=O)N2[C@@H](c3ccc(C(C)(C)C)cc3)C(C(=O)O)=CC[C@H]2c2ccc(Cl)cc2)cc1,24.6,nt,41.4*,0.4,4.8,12.2
Cc1ccc(CC(=O)Nc2nc3ccccc3s2)cc1,3.9,9.2,-18.4,18.9,21.1,-14.8
Cc1ccc(SCCNC(=O)c2ccc(C)c(S(=O)(=O)Nc3cccc(C)c3)c2)cc1,38.2,-11.7,-7.4,10.3,38.1*,30.1
CCNC(=S)N1CCN(c2nc(-c3ccc(F)cc3)cs2)CC1,43.9,-9.2,64.7*,3.4,20.5,47.9*
